ChEMBL document CHEMBL1137362, “Synthesis and radioligand binding studies of methoxylated 1,2,3,4-tetrahydroisoquinolinium derivatives as ligands of the apamin-sensitive Ca2+-activated K+ channels” (J Med Chem, 2006)

Columns and labels:
[1] = target: Small conductance calcium-activated potassium channel (Rattus norvegicus, UniProt P70604+P70606+P70605); assay: Displacement of [125I]apamin from Wistar rat cortical apamin-sensitive site; format: protein assay
[2] = target: Small conductance calcium-activated potassium channel (Rattus norvegicus) (UniProt P70604+P70606+P70605); assay: Displacement of [125I]apamin from Wistar rat cortical apamin-sensitive site at 10 uM; format: protein assay
Procedure, shortened: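 Single-concentration screen at 10 µM: rat cortical synaptosomes (0.2 mg protein/mL) with 10 pM 125I-apamin, 1 h at 0 °C, Tris-HCl pH 7.5 buffer with 5.4 mM KCl and 0.1% BSA. Percent of specific radioligand binding displaced is reported; nonspecific binding defined with 0.1 µM apamin; filtration and scintillation counting; n = 3.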

[3] = organism: Rattus norvegicus; assay: Blockade of apamin-sensitive AHP in Wistar rat dopaminergic neurons by electrophysiology assay; format: functional, organism-based; settings: Neuron
Procedure, shortened: (§1)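 Intracellular bridge-balance recording of the apamin-sensitive AHP in dopaminergic neurons; drugs dissolved in water. IC50 obtained by fitting E = Emax/[1 + (IC50/x)h]; percent AHP block reported at 100 µM; means ± SEM, n = 3.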

[4] = organism: Rattus norvegicus; assay: Blockade of apamin-sensitive AHP in Wistar rat dopaminergic neurons by electrophysiology assay at 100 uM; format: functional, organism-based; settings: neuron; procedure, shortened: as §1

| SMILES | Activity [2] | further results |
| --- | --- | --- |
| COc1cc2c(cc1OC)C(Cc1ccc3ccccc3c1)[N+](C)(C)CC2.[I-] (stereo unspecified) | 70% | Ki [1]: 0.91 µM |
| COc1ccc(CC2c3c(ccc(OC)c3OC)CC[N+]2(C)C)cc1OC (stereo unspecified) | 24% |  |
| CCCC1c2cc(OC)c(OC)cc2CCN1C (stereo unspecified) | 0% |  |
| COc1cc2c(c(OC)c1)C(Cc1ccc(OC)c(OC)c1)N(C)CC2 (stereo unspecified) | 0% |  |
| COc1cc2c(cc1OC)C(CC(C)C)N(C)CC2 (stereo unspecified) | 0% |  |
| COc1ccc(CCC2c3cc(OC)c(OC)cc3CC[N+]2(C)C)cc1OC.[I-] (stereo unspecified) | 32% | Ki [1]: 5.4 µM |
| COc1cc2c(c(OC)c1OC)C(Cc1ccc3ccccc3c1)N(C)CC2 (stereo unspecified) | 0% |  |
| COc1cc2c(c(OC)c1)C(Cc1ccc3ccccc3c1)N(C)CC2 (stereo unspecified) | 0% |  |
| COc1ccc2c(c1OC)C(Cc1ccc3ccccc3c1)[N+](C)(C)CC2 (stereo unspecified) | 18% |  |
| COc1cc2c(c(OC)c1)C(Cc1ccc(OC)c(OC)c1)[N+](C)(C)CC2 (stereo unspecified) | 20% |  |
| COc1ccc2c(c1OC)C(=O)O[C@@H]2[C@H]1c2c(cc3c(c2OC)OCO3)CC[N+]1(C)C.[I-] |  | Ki [1]: 3.6 µM |
| COc1ccc(CC2c3c(cc(OC)c(OC)c3OC)CC[N+]2(C)C)cc1OC.[I-] (stereo unspecified) | 72% | Ki [1]: 0.73 µM; IC50 [3]: 9 µM |
| COc1cc2c(cc1OC)C(Cc1ccc3ccccc3c1)N(C)CC2 (stereo unspecified) | 6% |  |
| C[N+]1(C)CCc2ccccc2C1Cc1ccc2ccccc2c1 (stereo unspecified) | 1% |  |
| COc1ccc(CC2c3c(cc(OC)c(OC)c3OC)CCN2C)cc1OC (stereo unspecified) | 27% | Inhibition [4]: 51.9% |
| COc1ccc(C[C@H]2c3cc(OC)c(OC)cc3CC[N+]2(C)C)cc1OC.[I-] [LAUDANOSINE METHIODIDE] |  | Ki [1]: 1.3 µM; IC50 [3]: 15 µM |

Continued, in another order:

| Activity [2] | SMILES | further results |
| --- | --- | --- |
| 11% | COc1ccc(CCC2c3cc(OC)c(OC)cc3CCN2C)cc1OC (stereo unspecified) |  |
| 53% | COc1cc2c(c(OC)c1OC)C(Cc1ccc3ccccc3c1)[N+](C)(C)CC2.[I-] (stereo unspecified) | Ki [1]: 2.2 µM |
| 6% | CCCC1c2cc(OC)c(OC)cc2CC[N+]1(C)C (stereo unspecified) |  |
| 0% | COc1cc2c(cc1OC)C(CC(C)C)[N+](C)(C)CC2 (stereo unspecified) |  |
| 3% | COc1ccc(CC2c3c(ccc(OC)c3OC)CCN2C)cc1OC (stereo unspecified) |  |
| 0% | COc1ccc2c(c1OC)C(Cc1ccc3ccccc3c1)N(C)CC2 (stereo unspecified) |  |
| 2% | COc1cc2c(c(OC)c1)C(Cc1ccc3ccccc3c1)[N+](C)(C)CC2 (stereo unspecified) |  |
| 0% | CN1CCc2ccccc2C1Cc1ccc2ccccc2c1 (stereo unspecified) |  |
